An excerpt weighted towards active compounds, which were near 1.2% of everything screened.
SR-BI DiI-HDL act = enhances SR-BI lipid uptake from DiI-HDL; CHO ldlA[mSR-BI] cells, DiI-HDL uptake fluorescence, 3 h; 100 = double the neutral-control signal; activation, % at 12.5 µM; 320,000 compounds, 0.096% hits; AID 504775;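 active = mean replicate activation of at least 60% and every replicate at or above 60%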;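 note: 0% = median plate neutral-control signal and 100% = twice that signal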
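System: LDL receptor-deficient CHO ldlA cells overexpressing murine SR-BI | Timing: 3 h uptake period with compound, 37 °C | Medium: HEPES-buffered (25 mM, pH 7.4) F12 plus 0.5% BSA | Dosing: Single-point compound dose | Signal: Bottom-read fluorescence, 550/595 nm | Read-out: Retained DiI signal reflecting DiI-HDL uptake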
Efflux pump inh = blocks antifungal efflux pumps in multiplex yeast assay | AID 485275 | inhibition, % at 10 µM | 330,000 compounds, 0.44% hits | S. cerevisiae Candida pump triplex, Nile Red efflux;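 active = plate passing quality check with inhibition over a set limit, or well fluorescence over plate mean plus 4 SD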;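 note: Nile Red retained in pooled yeast measured as flow cytometry median fluorescence; 0% = buffer negative control and 100% = Enniatin B positive control; higher means more Nile Red kept so more efflux inhibition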
SR-BI DiI inh = inhibitors of mouse SR-BI mediated HDL lipid uptake; Q61009; ldlA[mSR-BI] CHO cells, DiI-HDL uptake fluorescence, 3 h; inhibition, % at 12.5 µM; 320,000 compounds, 0.96% hits; AID 488896;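 active = mean replicate inhibition of at least 70% and a set share of replicates each scoring 70 or more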;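 note: 0% = median of neutral control wells and 100% = median of positive control wells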
Target sequence (Q61009 whole entry, looked up): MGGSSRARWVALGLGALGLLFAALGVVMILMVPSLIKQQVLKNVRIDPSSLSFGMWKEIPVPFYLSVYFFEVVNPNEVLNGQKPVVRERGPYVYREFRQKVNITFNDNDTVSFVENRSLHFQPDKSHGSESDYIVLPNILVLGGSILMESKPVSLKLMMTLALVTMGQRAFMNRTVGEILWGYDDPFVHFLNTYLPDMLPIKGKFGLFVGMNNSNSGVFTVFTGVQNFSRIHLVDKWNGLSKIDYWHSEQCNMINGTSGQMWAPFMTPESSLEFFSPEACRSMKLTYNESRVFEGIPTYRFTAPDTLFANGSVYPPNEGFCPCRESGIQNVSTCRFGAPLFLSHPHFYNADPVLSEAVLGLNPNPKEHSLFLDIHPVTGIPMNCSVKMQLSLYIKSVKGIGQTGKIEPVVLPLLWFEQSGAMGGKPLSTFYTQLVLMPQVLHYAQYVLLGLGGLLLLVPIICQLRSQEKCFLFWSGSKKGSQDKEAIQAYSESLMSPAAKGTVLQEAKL
CaV13 ICDI inh = Disruptors of the CACNA1D IQ motif to Ca2+-dependent inactivation inhibitor domain association, primary screening, Förster resonance energy transfer in intact living … | HEK cells, CFP/YFP FRET ICDI-IQ, plate reader, 10 min; percent FRET-ratio fall versus neutral wells | inhibition, % at 12.3 µM | 340,000 compounds, 0.098% hits | AID 743397;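 active = mean replicate inhibition of at least 30% and at least 1% of replicates passing that level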;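 note: 0% = median of the neutral control wells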
FN deposit inh = fibronectin deposition inhibition; AH1F fibroblasts, Alexa488-fibronectin deposition fluorescence, overnight; inhibition, % at 12.6 µM; 350,000 compounds, 0.086% hits; AID 743247;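 active = mean inhibition across replicates of 30% or more, regardless of how many single replicates reach that level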;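 note: positive control wells lacked labelled fibronectin entirely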
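Measured by – fluorescence 485/525 nm · System – AH1F fibroblast monolayer, labelled fibronectin deposition · Amount – 10000 cells per well · Buffer or medium – serum-reduced DMEM (2% serum) · Doses – single dose, pinned · Also added – fluorescent fibronectin at 24 nM final · Schedule – 1 h cell attachment, overnight exposure to compound and label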
Cmpd fluor yeast = counter-screen for efflux pump inhibitors: compound fluorescence; shares compounds with Efflux pump inh; 1,700 compounds, 4% hits; fluorescence ratio to DMSO, % at 10 µM; S. cerevisiae AD/pABC3, flow cytometry;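 active = fluorescence ratio to DMSO above its plate's cutoff, the plate mean ratio plus 5 SD, cut at about 210% in these data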;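 note: unstained yeast with no Nile Red so the signal is compound autofluorescence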
Mdr1 pump inh = inhibitors of Candida albicans Mdr1 efflux pump; AID 588518; inhibition, % at 10 µM; 1,700 compounds, 1% hits; S. cerevisiae AD/CaMDR1, Nile Red efflux, flow cytometry; shares compounds with Efflux pump inh; in the data active = inhibition above about 26%;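 note: 0% = DMSO vehicle and 100% = reference inhibitor; higher means more Nile Red retained so more efflux inhibition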
CaCdr2 efflux inh = Candida Cdr2 efflux pump inhibition | shares compounds with Efflux pump inh | S. cerevisiae AD/CaCDR2, Nile Red retention, flow cytometry | Nile Red retention ratio vs DMSO, % at 10 µM | 1,700 compounds, 4% hits; in the data active = Nile Red retention ratio vs DMSO above about 190%;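 note: higher ratio means more blocking of Cdr2 efflux of the dye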
CaCdr1 efflux inh = inhibitors of Candida albicans Cdr1 efflux pump. shares compounds with Efflux pump inh. S. cerevisiae AD/CaCDR1, Nile Red efflux, flow cytometry. inhibition, % at 10 µM. 1,700 compounds, 1% hits. AID 588522;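 active = inhibition above the screen-wide mean plus twice its standard deviation, cut at about 32% in these data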
* hit, by the source's call; ? = inconclusive; / = not tested or not shown.

SMILES	SR-BI DiI-HDL act	Efflux pump inh	SR-BI DiI inh	CaV13 ICDI inh	FN deposit inh	Cmpd fluor yeast	Mdr1 pump inh	CaCdr2 efflux inh	CaCdr1 efflux inh
Cc1ccc(S(=O)(=O)NCC[C@H]2CC[C@H](NC(=O)NC(C)C)[C@@H](CO)O2)cc1	/	/	/	/	-7	/	/	/	/
Cn1c(=O)c(C#N)c(-c2ccc(F)cc2)c2cc(C(=O)c3cc(Cl)cc(Cl)c3O)cnc21	-5	0.3*	5	-5	-6	92	0	106	0
CCN(CCO)Cc1csc2cc(C)ccc12	-12	7.5*	12	-3	-2	88	0	96	0
C[C@@H]1CN(C)C(=O)Cc2cc(N(C)C)ccc2O[C@@H]1CN(C)S(C)(=O)=O	/	/	/	/	-5	/	/	/	/
Cc1ccc(S(=O)(=O)N(CC(=O)N/N=C/c2cccc3c2OCCO3)c2ccccc2F)cc1	-12	0.5*	12	/	/	90	0	108	0
COc1ccc(OC)c(NC(=O)NNC(=O)COc2ccc(-c3ccccc3)cc2)c1	/	0	13	-3	-3	/	/	/	/
O=S(=O)(c1cccc2nonc12)N1CCN(c2ccccc2F)CC1	-4	1.1*	4	-5	0	98	0	101	0
O=C(C[C@H]1CC[C@@H]2[C@H](COC[C@H](O)CN2C(=O)Nc2ccc3c(c2)OCO3)O1)N1CCN(c2ccccc2)CC1	/	/	/	/	4	/	/	/	/
COc1ccc(-c2nsc(C(=O)N(c3ccc(F)cc3)C(C(=O)NC3CCCC3)c3ccc(OC)cc3)c2N)cc1 (configuration not stated)	-53	0.3*	53	-4	-1	107	0	106	0
O=C(Nc1ccc(NC(=O)c2ccc(Cl)cc2Cl)cc1)c1cccs1	-21	1.3*	21	-3	-8	98	0	85	0
COc1ccc(S(=O)(=O)N(C(=O)c2ccco2)c2cc3sc(=O)oc3c3ccccc23)cc1	2	0	-2	-14	-8	/	/	/	/
O=C(C[C@@H]1CC[C@@H]2[C@H](COC[C@@H](O)CN2S(=O)(=O)c2ccccc2)O1)NCc1ccc(-c2ccccc2)cc1	/	/	/	/	-6	/	/	/	/
CCCNC(=O)Nc1ccc2c(c1)C(=O)N(C)C[C@@H](OC)[C@H](C)CN(Cc1ccncc1)[C@@H](C)CO2	/	/	/	/	9	/	/	/	/
COC(=O)c1cc2c(ccn2-c2ccc(F)cc2)n1CC(=O)N1CCN(C(=O)c2ccco2)CC1	-71	0	?	0	/	/	/	/	/
COc1ccc(CC(=O)O/N=C(\N)c2ccc(OC)cc2)cc1	22	0	-22	-4	7	113	0	112	0
COc1ccc(NC(=O)c2c[nH]n3c(=O)cc(C4CCN(C(=O)OC(C)(C)C)CC4)nc23)cc1Cl	-24	1.1*	24	-9	16	109	0	114	0
COCCCn1c(SCC(=O)OC2CCCCC2)nnc1-c1cccs1	-1	1.3*	1	-8	/	96	0	120	0
O=C(Cc1cccc(C(F)(F)F)c1)OCN1C(=O)c2ccccc2C1=O	6	1.3*	-6	-5	0	101	0	104	0
O=C1C(Nc2ccccc2)=C(N2CCCCC2)C(=O)c2ccccc21	14	0	-14	-7	/	/	/	/	/
Cc1ccc(NC(=O)C[C@H]2CC[C@H]3[C@@H](COc4ccc(NC(=O)C5CCCCC5)cc4C(=O)N3C)O2)cc1	/	/	/	/	2	/	/	/	/
O=C(/C=C/c1ccccc1[N+](=O)[O-])NCCc1ccc(F)cc1	9	0.4*	-9	1	-13	88	0	184	0
CC1CC(C)CN(c2ncc3c(n2)CC(c2ccc(Cl)cc2)CC3=O)C1 (configuration not stated)	-4	6.7*	4	-3	0	111	0	112	0
CCC(=O)Nc1ccc2c(c1)C(=O)N(C)[C@@H]1CC[C@@H](CC(=O)NC3CCCC3)O[C@H]1CO2	/	/	/	/	-17	/	/	/	/

Screens (PubChem)
